# Reference: PubChem BioAssay
# A number with no mark means an inactive call.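 Rule for the calls, unless noted: active = viability at or below 30% in both replicate assays; inconclusive = viability at or below 30% in just one of the two assays; inactive = the rest.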
# Test: HUVEC growth inhibition – cell-based, human, primary screen (AID 575);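 note: 100% = median of untreated cell wells with 0.1% DMSO on each plate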
# Conditions: HUVEC proliferation, CellTiter-Glo luminescence, 72 h; at 10 µM; stronger effect = lower value
# Procedure, shortened: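 Test system: primary human umbilical vein endothelial cells; medium: endothelial basal medium with 2% FBS plus growth supplements; dosing: 10 µM compound only; times: 72 h treatment at 37 °C; signal: CTG luminescence; read-out: % viability relative to median vehicle-well signal on each plate; control set: vehicle and MePR control wells; plate: 384-well, collagen-coated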
row,SMILES,viability [%]
1,O=C(c1ccc2nc(N3CCCCC3)sc2c1)N1CCN(c2ccccn2)CC1,68.1
2,CC(C)CCNC(=O)Cn1c(NCCC(C)C)nc2c1c(=O)n(C)c(=O)n2C,102
3,CC(=O)NC(C)c1nc2ccccc2n1C(C)C (stereo not drawn),88.1
4,NC(=O)CSc1cn(CCNC(=O)c2cccs2)c2ccccc12,99.4
5,Cc1cccc(C2CC(c3ccc(Cl)cc3)Nc3nc(N)nn32)c1 (stereo not drawn),103
6,CCOC(=O)CN1CC23C=CC(O2)C(C(=O)Nc2ccc(C(C)=O)cc2)C3C1=O (stereo not drawn),101
7,CCCSc1nnc(N2C(=O)CC(c3ccsc3)C3=C2CCCC3=O)s1 (stereo not drawn),93.8
8,O=C(CN1CCN(Cc2ccc(F)cc2Cl)C1=O)NCCCN1CCOCC1,95.2
9,CN(C)CCCN1C(=O)CSC1c1ccccc1 (stereo not drawn),91.6
10,COC(=O)Cn1c(=O)c2c(nc3n2CC(C)CN3c2ccc(C)c(C)c2)n(C)c1=O (stereo not drawn),93.2
11,CCCSC1=C(C#N)C(c2cc(OC)ccc2OC)CC(=O)N1 (stereo not drawn),98.3
12,O=C(Nc1ccc(CN2CCOCC2)cc1)c1cc2ccccn2n1,94.4
13,CCN(CC)CCn1c(=N)n(CCO)c2ccccc21,107
14,CCN(CCCNS(=O)(=O)c1ccc2c(c1)oc(=O)n2C)c1cccc(C)c1,106
15,COc1ccc(OC)c(C2=NOC(C(=O)Nc3c(C)n(C)n(-c4ccccc4)c3=O)C2)c1 (stereo not drawn),84.6
16,O=C(Cn1cc2c(n1)CCCCC2)N1CCc2ccccc2C1,95
17,Cn1c(=O)c2c(nc(SCCCC#N)n2Cc2c(F)cccc2Cl)n(C)c1=O,91.8
18,CCN1CCN(Cc2ccc(NC(=O)Nc3ccccc3)cc2)CC1,82.5
19,CCOC(=O)N1CCN(Cc2nc3c(c(=O)n(C)c(=O)n3C)n2Cc2ccccc2)CC1,96.3
20,COCCCNC(=O)Cn1cc2c(n1)CCC(C)C2 (stereo not drawn),90.5

row,SMILES,viability [%]
1,C=CCc1ccccc1OCCCCN1CCCC1,77.1
2,COc1ccc(OCC(=O)N2CC3(C)CC2CC(C)(C)C3)cc1 (stereo not drawn),108
3,O=C1c2ccccc2C(Nc2ccc(-c3nc4ccccc4[nH]3)cc2)N1Cc1ccco1 (stereo not drawn),65.9
4,CCCNc1nc(N2CCOCC2)nc(N2CCOCC2)n1,109
5,COCCn1c(SCC(=O)Nc2ccc3c(c2)OCCO3)nc2c(c1=O)SC(C)C2 (stereo not drawn),108
6,COc1ccc(NC(=O)C2CCCN2S(=O)(=O)c2cccc3cccnc23)c(OC)c1 (stereo not drawn),90.5
7,CCOC(=O)Cn1ncc(-c2ccccc2)c1N,102
8,O=C(O)C1CC(=O)N(CCOc2ccccc2)C1 (stereo not drawn),111
9,Cc1ccc(-n2c3c(cc(C(=O)NCCCN4CCOCC4)c2=O)C(=O)CC(C)(C)C3)cc1,87
10,CCOC(=O)C1CCN(Cc2ccc(OC)c(C)c2OC)CC1,108
11,COc1ccc(C(C)N2CC34C=CC(O3)C(C(=O)OCC(C)C)C4C2=O)cc1 (stereo not drawn),97.2
12,Cc1c(NC(=O)C2CCCCN2S(=O)(=O)c2ccc(Cl)cc2)c(=O)n(-c2ccccc2)n1C (stereo not drawn),90.1
13,CC(C)(NC(=O)N1CCCC1)c1cccc(C(C)(C)NC(=O)N2CCCC2)c1,97.7
14,CC(C)NC(=O)c1ccc2c(c1)nnn2C,87.6
15,Cc1ccc(C(=O)CC2(O)C(=O)N(C)c3ccc(Br)cc32)c(C)c1 (stereo not drawn),77.7
16,Cc1ccc(NC(=O)CN(c2ccc3c(c2)OCO3)S(=O)(=O)c2c(C)n[nH]c2C)cc1,85.1
17,COc1ccc(N2CCN(Cc3nc4c(c(=O)n(C)c(=O)n4C)n3Cc3ccccc3C)CC2)cc1,94.5
18,CN(C(=O)c1ccco1)c1nnc(C23CC4CC(CC(C4)C2)C3)s1,60.3
19,CCCC(=O)C1=C(N(C)c2ccccc2)CC(C)(C)C(C(=O)OC)C1=O (stereo not drawn),97.9

# Test: H69AR cell proliferation blockers – human, duplicate replicates, primary screen (AID 580;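 active = viability at or under a set limit in both replicates, limit being median viability minus 3 SD, cut at about 48% in these data, passing the limit was not always enough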;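 note: 100% = mean luminescence of untreated wells and 0% = no signal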)
# Conditions: H69AR lung tumor cells viability, ATP luminescence, 72 h; at 10 µM; stronger effect = lower value
row,SMILES,viability [%]
1,O=C(c1ccc2nc(N3CCCCC3)sc2c1)N1CCN(c2ccccn2)CC1,102
2,CC(C)CCNC(=O)Cn1c(NCCC(C)C)nc2c1c(=O)n(C)c(=O)n2C,93.7
3,CC(=O)NC(C)c1nc2ccccc2n1C(C)C (stereo not drawn),93.9
4,NC(=O)CSc1cn(CCNC(=O)c2cccs2)c2ccccc12,93.4
5,Cc1cccc(C2CC(c3ccc(Cl)cc3)Nc3nc(N)nn32)c1 (stereo not drawn),96.6
6,CCOC(=O)CN1CC23C=CC(O2)C(C(=O)Nc2ccc(C(C)=O)cc2)C3C1=O (stereo not drawn),96.4
7,CCCSc1nnc(N2C(=O)CC(c3ccsc3)C3=C2CCCC3=O)s1 (stereo not drawn),92.7
8,O=C(CN1CCN(Cc2ccc(F)cc2Cl)C1=O)NCCCN1CCOCC1,102
9,CN(C)CCCN1C(=O)CSC1c1ccccc1 (stereo not drawn),94.4
10,COC(=O)Cn1c(=O)c2c(nc3n2CC(C)CN3c2ccc(C)c(C)c2)n(C)c1=O (stereo not drawn),85.5
11,CCCSC1=C(C#N)C(c2cc(OC)ccc2OC)CC(=O)N1 (stereo not drawn),89.1
12,O=C(Nc1ccc(CN2CCOCC2)cc1)c1cc2ccccn2n1,94.7
13,CCN(CC)CCn1c(=N)n(CCO)c2ccccc21,101
14,CCN(CCCNS(=O)(=O)c1ccc2c(c1)oc(=O)n2C)c1cccc(C)c1,90.1
15,COc1ccc(OC)c(C2=NOC(C(=O)Nc3c(C)n(C)n(-c4ccccc4)c3=O)C2)c1 (stereo not drawn),95.3
16,O=C(Cn1cc2c(n1)CCCCC2)N1CCc2ccccc2C1,92.9
17,Cn1c(=O)c2c(nc(SCCCC#N)n2Cc2c(F)cccc2Cl)n(C)c1=O,77.3
18,CCN1CCN(Cc2ccc(NC(=O)Nc3ccccc3)cc2)CC1,88.7
19,CCOC(=O)N1CCN(Cc2nc3c(c(=O)n(C)c(=O)n3C)n2Cc2ccccc2)CC1,89.1
20,COCCCNC(=O)Cn1cc2c(n1)CCC(C)C2 (stereo not drawn),90.1

row,SMILES,viability [%]
1,C=CCc1ccccc1OCCCCN1CCCC1,83.3
2,COc1ccc(OCC(=O)N2CC3(C)CC2CC(C)(C)C3)cc1 (stereo not drawn),99.8
3,O=C1c2ccccc2C(Nc2ccc(-c3nc4ccccc4[nH]3)cc2)N1Cc1ccco1 (stereo not drawn),83.1
4,CCCNc1nc(N2CCOCC2)nc(N2CCOCC2)n1,90.5
5,COCCn1c(SCC(=O)Nc2ccc3c(c2)OCCO3)nc2c(c1=O)SC(C)C2 (stereo not drawn),84.4
6,COc1ccc(NC(=O)C2CCCN2S(=O)(=O)c2cccc3cccnc23)c(OC)c1 (stereo not drawn),95
7,CCOC(=O)Cn1ncc(-c2ccccc2)c1N,93
8,O=C(O)C1CC(=O)N(CCOc2ccccc2)C1 (stereo not drawn),93.9
9,Cc1ccc(-n2c3c(cc(C(=O)NCCCN4CCOCC4)c2=O)C(=O)CC(C)(C)C3)cc1,85
10,CCOC(=O)C1CCN(Cc2ccc(OC)c(C)c2OC)CC1,86.9
11,COc1ccc(C(C)N2CC34C=CC(O3)C(C(=O)OCC(C)C)C4C2=O)cc1 (stereo not drawn),85.1
12,Cc1c(NC(=O)C2CCCCN2S(=O)(=O)c2ccc(Cl)cc2)c(=O)n(-c2ccccc2)n1C (stereo not drawn),91.3
13,CC(C)(NC(=O)N1CCCC1)c1cccc(C(C)(C)NC(=O)N2CCCC2)c1,95.5
14,CC(C)NC(=O)c1ccc2c(c1)nnn2C,99.4
15,Cc1ccc(C(=O)CC2(O)C(=O)N(C)c3ccc(Br)cc32)c(C)c1 (stereo not drawn),75
16,Cc1ccc(NC(=O)CN(c2ccc3c(c2)OCO3)S(=O)(=O)c2c(C)n[nH]c2C)cc1,93.1
17,COc1ccc(N2CCN(Cc3nc4c(c(=O)n(C)c(=O)n4C)n3Cc3ccccc3C)CC2)cc1,80
18,CN(C(=O)c1ccco1)c1nnc(C23CC4CC(CC(C4)C2)C3)s1,75.9
19,CCCC(=O)C1=C(N(C)c2ccccc2)CC(C)(C)C(C(=O)OC)C1=O (stereo not drawn),94.4
